Results from ChEMBL document CHEMBL1146316, “Novel antitumor agent family of 1H-benzo[c,d]indol-2-one with flexible basic side chains: synthesis and biological evaluation” (Bioorg Med Chem, 2007).

Assays:
P388 = test: Cytotoxicity against mouse P388 cells by microculture tetrazolium-formazan method; format: functional, cell-based
Summary of the method: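 Murine P388 leukemia cells were assayed by the microculture tetrazolium–formazan method, and the IC50 was reported as the cytotoxicity value.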

A549 = test: Cytotoxicity against human A549 cells by sulforhodamine B dye-staining method; format: functional, cell-based
Summary of the method: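 Human lung cancer A549 cells were stained with sulforhodamine B dye, and the IC50 was reported as the cytotoxicity value.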

Row | Compound | IC50 (P388) | IC50 (A549)
1 | O=C1c2ccc([N+](=O)[O-])c3cccc(c23)N1CCCl | 17.8 µmol | 52.5 µmol
2 | CN(C)CCCN1C(=O)c2cccc3cccc1c23 | 7.76 µmol | 22.9 µmol
3 | O=C1c2cccc3cccc(c23)N1CCNCCN1C(=O)c2cccc3cccc1c23 | 13.8 µmol | 29.5 µmol
4 | CN(C)CCNCCN1C(=O)c2cccc3cccc1c23 | 1.69 µmol | 0.489 µmol
5 | CN(C)CCN1C(=O)c2cccc3cccc1c23 | 79.4 µmol | 300 µmol
